Laboratory results from ChEMBL document CHEMBL1127082, “3,4-Dihydroxychalcones as potent 5-lipoxygenase and cyclooxygenase inhibitors” (J Med Chem, 1993).

Legend:
[1] = Inhibition of Prostaglandin G/H synthase activity in sheep seminal vesicle was determined; type: tissue-based, Ovis aries
How it was run: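 Sheep seminal vesicle microsomes (32 μg protein) were incubated with [14C]arachidonic acid (0.1 μCi/mL) in pH 7.4 phosphate buffer containing glutathione, epinephrine and EDTA for 10 min at 37 °C. Substrate was removed by two hexane/EtOAc extractions, and aqueous-phase radioactivity was counted by scintillation.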

[2] = target: T1, Polyunsaturated fatty acid 5-lipoxygenase (Rattus norvegicus, UniProt P12527); assay: In vitro inhibition against 5-lipoxygenase in RBL-1 cells was determined; type: cell-based
T1 sequence (P12527 whole entry): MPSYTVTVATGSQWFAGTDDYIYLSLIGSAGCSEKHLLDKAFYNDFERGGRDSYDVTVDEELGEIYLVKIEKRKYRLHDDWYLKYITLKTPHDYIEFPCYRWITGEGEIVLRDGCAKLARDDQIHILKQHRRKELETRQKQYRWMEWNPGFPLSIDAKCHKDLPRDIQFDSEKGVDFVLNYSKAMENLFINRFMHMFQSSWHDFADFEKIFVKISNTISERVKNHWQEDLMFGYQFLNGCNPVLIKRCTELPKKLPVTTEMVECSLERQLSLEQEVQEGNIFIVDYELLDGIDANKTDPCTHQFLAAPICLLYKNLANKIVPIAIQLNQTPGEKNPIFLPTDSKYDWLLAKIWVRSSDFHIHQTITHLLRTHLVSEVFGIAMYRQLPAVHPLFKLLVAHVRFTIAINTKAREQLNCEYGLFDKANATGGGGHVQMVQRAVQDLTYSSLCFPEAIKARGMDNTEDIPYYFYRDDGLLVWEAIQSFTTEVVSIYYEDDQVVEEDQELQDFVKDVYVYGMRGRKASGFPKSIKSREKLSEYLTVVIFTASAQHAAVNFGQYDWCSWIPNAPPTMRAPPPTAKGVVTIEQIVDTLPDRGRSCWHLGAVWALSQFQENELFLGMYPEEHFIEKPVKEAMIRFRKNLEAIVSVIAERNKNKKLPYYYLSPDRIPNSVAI

[3] = target: Prostaglandin G/H synthase 1 (Ovis aries) (UniProt P05979); assay: Inhibition of Prostaglandin G/H synthase activity in sheep seminal vesicle was determined; set-up: concentration or dose not given beside the values; settings: concentration not given here
Prostaglandin G/H synthase 1 (Ovis aries), sequence (P05979 whole entry, looked up): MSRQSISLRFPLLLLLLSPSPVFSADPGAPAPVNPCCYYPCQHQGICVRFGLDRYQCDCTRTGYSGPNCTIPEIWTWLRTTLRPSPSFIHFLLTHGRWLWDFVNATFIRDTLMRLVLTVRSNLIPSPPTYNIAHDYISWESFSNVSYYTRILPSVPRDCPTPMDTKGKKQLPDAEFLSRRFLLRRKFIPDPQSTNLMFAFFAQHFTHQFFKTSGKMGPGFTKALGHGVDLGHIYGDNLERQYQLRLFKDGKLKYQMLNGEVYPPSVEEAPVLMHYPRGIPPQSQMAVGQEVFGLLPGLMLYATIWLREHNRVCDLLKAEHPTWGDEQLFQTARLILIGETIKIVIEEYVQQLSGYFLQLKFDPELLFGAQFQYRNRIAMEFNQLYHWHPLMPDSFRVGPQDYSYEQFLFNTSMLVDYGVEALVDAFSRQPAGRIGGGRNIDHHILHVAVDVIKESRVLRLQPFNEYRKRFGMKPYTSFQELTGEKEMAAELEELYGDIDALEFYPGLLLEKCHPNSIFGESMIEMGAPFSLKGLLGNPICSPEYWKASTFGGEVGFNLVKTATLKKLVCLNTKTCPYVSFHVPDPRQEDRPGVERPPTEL

Rattus norvegicus = organism: Rattus norvegicus; assay: Inhibition of lipid peroxidation in rat liver microsomes at 1 uM; type: functional
[4] = target: Prostaglandin G/H synthase 1 (Ovis aries) (UniProt P05979); assay: Inhibition of Prostaglandin G/H synthase activity in sheep seminal vesicle was determined 100 uM
[5] = target: T2, Polyunsaturated fatty acid 5-lipoxygenase (Rattus norvegicus) (UniProt P12527); assay: In vitro inhibition against 5-lipoxygenase in RBL-1 cells was determined at 100 uM; type: cell-based
T2 sequence (whole entry): T1 sequence (P12527 whole entry)
How it was run: (§1)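 Single-concentration test at 100 μM, given as percent inhibition versus control, average of two determinations. RBL-1 cell homogenate (5 × 10⁶ cells) with 2 mM CaCl2 and 0.66 mM arachidonic acid, pH 7.4 phosphate buffer, 3 min at 37 °C. 5-HETE was measured by HPLC absorbance at 235 nm.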

Mus musculus = assay: Inhibition of arachidonic acid induced mouse ear edema at 30 ug/ear; type: functional
How it was run: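 Male ICR mice (25–28 g), 4–8 per group, received the compound topically in acetone, then 1 mg arachidonic acid on the inner surface of one ear. After 1 h, swelling was taken as the weight difference between challenged and unchallenged ears. Inhibition = (C−T)/C × 100; mean ± SE; Student's t test.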

[6] = target: T2, Polyunsaturated fatty acid 5-lipoxygenase (Rattus norvegicus); assay: In vitro inhibition against 5-lipoxygenase in RBL-1 cells was determined at 10e-4 M; type: cell-based
How it was run: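 RBL-1 cells grown in RPMI-1640 with 10% heat-inactivated newborn calf serum at 37 °C in 5% CO2, harvested in growth phase, suspended in 50 mM phosphate buffer pH 7.4 (0.25 M sucrose, 1 mM EDTA, 2 mM glutathione) and stored at -70 °C. Homogenate (5 × 10⁶ cells), 2 mM CaCl2 and 0.66 mM arachidonic acid incubated 3 min at 37 °C. MeOH stop, 5-HETE by HPLC at 235 nm. Percent inhibition versus control at 10⁻⁴ M, mean of two determinations.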

[7] = target: Cyclooxygenase (Homo sapiens) (UniProt P35354+P23219); assay: Inhibition of Prostaglandin G/H synthase activity in sheep seminal vesicle was determined 10E-4 […]; type: tissue-based; settings: Ovis aries, target entry is the homologue from another species
[8] = target: Prostaglandin G/H synthase 1 (Ovis aries) (UniProt P05979); assay: Inhibition of Prostaglandin G/H synthase activity in sheep seminal vesicle was determined 100 uM; remark: listed apart in the source
[9] = target: Prostaglandin G/H synthase 1 (Ovis aries) (UniProt P05979); assay: Inhibition of Prostaglandin G/H synthase activity in sheep seminal vesicle was determined at 100 uM
[10] = target: T2, Polyunsaturated fatty acid 5-lipoxygenase (Rattus norvegicus); assay: In vitro inhibition against 5-lipoxygenase in RBL-1 cells was determinedb at 100 uM; type: cell-based; how it was run: as §1

| SMILES | IC50 [1] [µM] | IC50 [2] [µM] | further results |
| --- | --- | --- | --- |
| Cc1cc(C)c(C(=O)/C=C/c2ccc(O)c(O)c2)c(C)c1 | 280 | 0.4 | – |
| O=C(/C=C/c1ccccc1)c1c(O)cc(O)cc1O [2',4',6-TRIHYDROXYCHALCONE] | – | – | inhibition [3]: 6.9%; inhibition (Rattus norvegicus): 9% |
| COc1ccc(OC)c(C(=O)/C=C/c2ccc(O)c(O)c2)c1 | 9.2 | – | – |
| CC(Cc1ccc(O)c(O)c1)C(C)Cc1ccc(O)c(O)c1 (stereo not given) [NORDIHYDROGUAIARETIC ACID] | 210 | – | – |
| COc1ccc(C(=O)/C=C/c2ccc(O)c(O)c2)c(OC)c1 | 160 | 0.01 | – |
| COc1cccc(C(=O)/C=C/c2ccc(O)c(O)c2)c1 | 15 | 0.0065 | – |
| O=C(/C=C/c1ccccc1)c1ccccc1O | – | – | inhibition [4]: 13%; inhibition [5]: 19%; inhibition (Rattus norvegicus): 6% |
| O=C(/C=C/c1ccc(O)c(O)c1)c1ccc(Cl)cc1 | 1400 | 0.0085 | – |
| O=C(/C=C/c1ccccc1)c1ccc(O)cc1 | – | – | inhibition [4]: 20%; inhibition (Rattus norvegicus): 5% |
| O=C1CCN(c2ccccc2)N1 [PHENIDONE] | 80 | – | Inhibition (Mus musculus): 24.6% |
| O=C(O)c1ccccc1Nc1cccc(C(F)(F)F)c1 [FLUFENAMIC ACID] | 19 | – | inhibition [6]: -0.1% |
| O=C(/C=C/c1ccc(O)cc1)c1ccc(O)cc1O [ISOLIQUIRITIGENIN] | – | 35 | inhibition (Rattus norvegicus): 9% |
| O=c1c(O)c(-c2ccc(O)c(O)c2)oc2cc(O)cc(O)c12 | – | – | inhibition [7]: 13% |
| COc1cc(/C=C/C(=O)c2ccccc2O)ccc1O | – | – | inhibition (Rattus norvegicus): 14%; IC50 [8]: 63 µM |
| Cc1ccc(C(=O)/C=C/c2ccc(O)c(O)c2)c(C)c1 | 41 | 0.017 | – |
| O=C(/C=C/c1ccc(O)c(O)c1)c1ccc(O)cc1 | 320 | – | inhibition (Rattus norvegicus): 36% |
| CCOc1ccc(OCC)c(C(=O)/C=C/c2ccc(O)c(O)c2)c1 | 24 | 0.0024 | Inhibition (Mus musculus): -18% |
| Cc1ccc(C)c(C(=O)/C=C/c2ccc(O)c(O)c2)c1 | 44 | 0.016 | – |
| COc1ccc(C)cc1C(=O)/C=C/c1ccc(O)c(O)c1 | 30 | 0.024 | Inhibition (Mus musculus): 47% |

| SMILES | IC50 [1] [µM] | IC50 [2] [µM] | further results |
| --- | --- | --- | --- |
| CN1C(C(=O)Nc2ccccn2)=C(O)c2ccccc2S1(=O)=O [PIROXICAM] | 460 | – | inhibition [6]: 19% |
| O=C(/C=C/c1ccc(O)c(O)c1)c1ccccc1O | – | 0.023 | inhibition (Rattus norvegicus): 45%; IC50 [8]: 44 µM |
| COc1ccc(OC(C)C)cc1C(=O)/C=C/c1ccc(O)c(O)c1 | 60 | 0.014 | Inhibition (Mus musculus): 34% |
| CCOc1ccc(OC)c(C(=O)/C=C/c2ccc(O)c(O)c2)c1 | 26 | 0.0038 | – |
| CC(C)Oc1ccc(C(=O)/C=C/c2ccc(O)c(O)c2)cc1 | – | 0.041 | inhibition [9]: 11% |
| COc1ccc(C(=O)/C=C/c2ccc(O)c(OC)c2)cc1 | – | 12 | inhibition [3]: -7.3%; inhibition (Rattus norvegicus): 2.3% |
| Cc1cccc(C(=O)/C=C/c2ccc(O)c(O)c2)c1 | 71 | 0.027 | – |
| O=C(/C=C/c1ccc(O)c(O)c1)c1ccccc1 | 34 | 0.043 | inhibition (Rattus norvegicus): 44% |
| COc1ccccc1C(=O)/C=C/c1ccc(O)c(O)c1 | 13 | 0.027 | – |
| O=C(/C=C/c1ccc(O)c(O)c1)c1ccc([N+](=O)[O-])cc1 | – | 0.023 | inhibition [3]: 5% |
| Cc1ccc(O)c(C(=O)/C=C/c2ccc(O)c(O)c2)c1 | 120 | 0.039 | – |
| COc1ccc2c(c1)c(CC(=O)O)c(C)n2C(=O)c1ccc(Cl)cc1 [INDOMETHACIN] | 0.8 | – | Inhibition (Mus musculus): 4.8% |
| O=C(/C=C/c1ccc(O)c(O)c1)c1ccc(O)cc1O [BUTEIN] | – | 0.0046 | inhibition (Rattus norvegicus): 40%; IC50 [8]: 120 µM |
| COc1ccc(C(=O)/C=C/c2ccc(O)c(O)c2)cc1 | 490 | 0.02 | – |
| O=C(/C=C/c1ccccc1)c1ccc(O)cc1O [2',4'-DIHYDROXYCHALCONE] | 280 | – | inhibition (Rattus norvegicus): 5% |
| O=C(/C=C/c1ccc(O)c(O)c1)c1ccccc1Cl | – | 0.092 | IC50 [8]: 71 µM |
| O=C(/C=C/c1ccc(O)c(O)c1)c1cccc(O)c1 | 140 | 0.0042 | inhibition (Rattus norvegicus): 24% |
| COc1cc(C(=O)/C=C/c2ccc(O)c(O)c2)cc(OC)c1OC | – | 0.016 | inhibition [9]: 13% |
| COc1cc(/C=C/C(=O)c2ccc(Cl)cc2)ccc1O | 41 | 8.9 | – |

| SMILES | IC50 [1] [µM] | IC50 [2] [µM] | further results |
| --- | --- | --- | --- |
| CN(C)c1cccc(C(=O)/C=C/c2ccc(O)c(O)c2)c1 | 41 | 0.0098 | – |
| COc1ccc(C(=O)/C=C/c2ccc(O)c(O)c2)cc1OC | 140 | 0.018 | – |
| Cc1ccc(C(=O)/C=C/c2ccc(O)c(O)c2)cc1 | 210 | 0.076 | – |
| COc1cccc(OC)c1C(=O)/C=C/c1ccc(O)c(O)c1 | – | 0.37 | inhibition [9]: 15% |
| O=C(/C=C/c1ccc(O)cc1)c1ccccc1O | 390 | – | inhibition (Rattus norvegicus): 6% |
| COc1cc(C(=O)/C=C/c2ccc(O)c(O)c2)ccc1O | – | 0.009 | inhibition [9]: 14% |
| CN(C)c1ccc(C(=O)/C=C/c2ccc(O)c(O)c2)cc1 | 810 | 0.0047 | – |
| COc1ccc(C(=O)/C=C/c2ccc(O)c(O)c2)c(O)c1 [CALYTHROPSIN] | 65 | – | – |
| O=C(/C=C/c1ccc(O)c(O)c1)c1cc(O)ccc1O | 170 | 0.064 | – |
| CC(C)Oc1ccc(O)c(C(=O)/C=C/c2ccc(O)c(O)c2)c1 | 140 | 0.011 | – |
| O=C(/C=C/c1ccc(O)c(O)c1)c1ccccc1C(F)(F)F | 230 | 0.058 | – |
| O=C(/C=C/c1ccc(O)cc1)c1c(O)cc(O)cc1O | – | – | inhibition [3]: 3.1%; inhibition (Rattus norvegicus): 8% |
| Oc1c(Cc2ccccc2)ccc2ccccc12 | 24 | 0.0069 | Inhibition (Mus musculus): 67% |
| CCCCOc1ccc(O)c(C(=O)/C=C/c2ccc(O)c(O)c2)c1 | – | 1 | inhibition [9]: 4.2%; Inhibition (Mus musculus): 33% |
| O=C(/C=C/c1ccc(O)c(O)c1)c1c(O)cc(O)cc1O [3,4,2',4',6'-PENTAHYDROXYCHALCONE] | – | 0.14 | inhibition [4]: 11%; inhibition (Rattus norvegicus): 18% |
| CCOc1ccc(OC)cc1C(=O)/C=C/c1ccc(O)c(O)c1 | 2 | 0.027 | – |
| COc1ccc(/C=C/C(=O)c2ccccc2O)cc1O | – | – | inhibition [10]: -4.5%; inhibition [3]: 8.6%; inhibition (Rattus norvegicus): 11% |
| CCOc1ccc(O)c(C(=O)/C=C/c2ccc(O)c(O)c2)c1 | 130 | 0.0053 | Inhibition (Mus musculus): 42% |
| CC(C)c1ccc(O)c(C(=O)/C=C/c2ccc(O)c(O)c2)c1 | 37 | 0.004 | Inhibition (Mus musculus): 16% |
